Measured values from paper PMC2767179 (Bioorganic & medicinal chemistry letters, 2009).

Columns and labels:
[1] = test system: Myc-induced oncogenic transformation in chicken embryo fibroblasts (CEF); assay type: cell-based; details: for IC95, inhibition of foci formation: Myc-induced foci in CEF; for inhibition of foci formation: at 20 μM; for inhibition of foci formation / EOT (efficiency of transformation, no inhibition = 1): Myc-induced, CEF; for EOT (efficiency of transformation, no inhibition = 1): tested at 20 μM
Summary of the method: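 Chicken embryo fibroblasts infected with the RCAS viral vector expressing transforming chicken cellular Myc. Test compound added at 20 μM. Cultures maintained for three weeks, then foci in each well counted manually by eye. Result expressed as efficiency of transformation (EOT), with no inhibition = 1. Active candidates re-tested in iterative rounds.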

[2] = test system: Jun-induced oncogenic transformation in CEF; assay type: cell-based, chicken; details: CEF infected with avian sarcoma virus 17
[3] = test system: CEF; assay: Intrinsic cytotoxic activity for CEF; assay type: cell-based, chicken
[4] = test system: Myc/Max dimerization; assay: FRET assay for inhibition of Myc-Max dimerization; assay type: binding
[5] = test system: Src-induced oncogenic transformation in CEF; assay type: cell-based, chicken; details: CEF infected with Prague strain of Rous sarcoma virus

| SMILES | IC95, inhibition of foci formation [1] | inhibition of foci formation [1] | EOT (efficiency of transformation, no inhibition = 1) [1] | inhibitory activity for foci formation induced by Jun [2] | intrinsic cytotoxic activity for CEF [3] | inhibition of Myc/Max dimerization [4] | inhibitory activity for foci formation induced by Src [5] |
| --- | --- | --- | --- | --- | --- | --- | --- |
| Cc1cc(C)c(S(=O)(=O)N[C@@H](CNC(=O)[C@@H]2CN(C(=O)CC3CCN(C(=O)OC(C)(C)C)CC3)C[C@H]2C(=O)O)C(=O)OC(C)(C)C)c(C)c1 [compound 3, mycmycin-1] | 20 µM | complete inhibition of foci formation | 0.05 | failed to exhibit inhibitory activity | neither possess an intrinsic cytotoxic acitivity | most effective inhibition | failed to exhibit inhibitory activity |
| CNC(=O)[C@@H]1CN(C(=O)CCCCCNC(=O)OC(C)(C)C)C[C@H]1C(=O)NC[C@H](NS(=O)(=O)c1cc(Cl)sc1Cl)C(=O)OC(C)(C)C [compound 4, mycmycin-2] | 20 µM | complete inhibition of foci formation | 0.05 | failed to exhibit inhibitory activity | neither possess an intrinsic cytotoxic acitivity | less effective inhibition | failed to exhibit inhibitory activity |
